Results taken from ChEMBL document CHEMBL1208778, “Synthesis and anti-cancer activity of chalcone linked imidazolones” (2010).
The source made the active and inactive calls. No cut-off for these calls is given here.

Columns and labels:
[1] = system: OVCAR-5; experiment: Growth inhibition of human OVCAR5 cells; format: functional
Outline: (§1)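 Five-dose testing was run within the NCI (Bethesda) in vitro Anticancer Screen Program on a panel of 53 human tumour cell lines from nine cancer types. Growth inhibition is reported as GI50.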

[2] = Growth inhibition of human RPMI8266 cells; format: functional; outline: as §1
[3] = system: MCF7; experiment: Cell cycle arrest in human MCF7 cells assessed as accumulation at G2/M phase at 30 uM after 24 hrs by FACS analysis; format: functional
Outline: (§2)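 MCF-7 cells were treated at 30 µM for 24 h alongside a DMSO control. Fractions in G0, G1, S and G2/M phases were measured by FACS, and values are means of three experiments.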

[4] = system: SF-268; experiment: Growth inhibition of human SF268 cells; format: functional; outline: as §1
[5] = system: HCT-116; experiment: Growth inhibition of human HCT116 cells; format: functional; outline: as §1
[6] = system: EKVX; experiment: Growth inhibition of human EKVX cells; format: functional; outline: as §1
[7] = system: TK-10; experiment: Growth inhibition of human TK10 cells; format: functional
Outline: (§3)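 Compounds that passed a preliminary screen were tested at five doses in the NCI (Bethesda) in vitro Anticancer Screen Program against a 53-line human tumour panel spanning leukemia, lung, colon, CNS, melanoma, ovarian, renal, prostate and breast. Growth inhibition is reported as GI50.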

[8] = system: OVCAR-8; experiment: Growth inhibition of human OVCAR8 cells; format: functional; outline: as §1
[9] = system: OVCAR-3; experiment: Growth inhibition of human OVCAR-3 cells; format: functional; outline: as §1
[10] = system: RXF 393; experiment: Growth inhibition of human RXF393 cells; format: functional; outline: as §1
[11] = system: MCF7; experiment: Cell cycle arrest in human MCF7 cells assessed as accumulation at G0 phase at 30 uM after 24 hrs by FACS analysis; format: functional; outline: as §2
[12] = system: M14; experiment: Growth inhibition of human M14 cells; format: functional; outline: as §1
[13] = system: MCF7; experiment: Induction of apoptosis in human MCF7 cells assessed as […] in PARP cleavage at 30 uM after 24 hrs by Western blot analysis; format: functional, cell-based
Outline: (§4)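 MCF-7 breast carcinoma cells were exposed to 30 µM compound for 24 h, with CA-4 as positive control. Cell lysates were then immunoblotted with antibodies to procaspase-7 and cleavage-specific PARP, using β-actin as loading control.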

[14] = system: HCT-15; experiment: Growth inhibition of human HCT15 cells; format: functional; outline: as §1
[15] = system: SF-539; experiment: Growth inhibition of human SF539 cells; format: functional; outline: as §1
[16] = system: SK-MEL-2; experiment: Growth inhibition of human SK-MEL-2 cells; format: functional; outline: as §1
[17] = system: MCF7; experiment: Growth inhibition of human MCF7 cells; format: functional; outline: as §1
[18] = system: MCF7; experiment: Cell cycle arrest in human MCF7 cells assessed as accumulation at G0 phase at 10 uM after 24 hrs by FACS analysis; format: functional
Outline: (§5)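 MCF-7 breast carcinoma cells were exposed to 10 µM test compound for 24 h, with DMSO as the vehicle control. Cell-cycle distribution was read by FACS as the percentage of cells in G0, G1, S and G2/M.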

[19] = system: NCI-H226; experiment: Growth inhibition of human NCI-H226 cells; format: functional; outline: as §1
[20] = system: UO-31; experiment: Growth inhibition of human UO31 cells; format: functional; outline: as §3
[21] = system: HT-29; experiment: Growth inhibition of human HT-29 cells; format: functional; outline: as §1
[22] = system: A549; experiment: Growth inhibition of human A549 cells; format: functional; outline: as §1
[23] = system: MCF7; experiment: Cell cycle arrest in human MCF7 cells assessed as accumulation at S phase at 30 uM after 24 hrs by FACS analysis; format: functional; outline: as §2
[24] = system: 786-0; experiment: Growth inhibition of human 786-0 cells; format: functional; outline: as §1
[25] = system: UACC-62; experiment: Growth inhibition of human UACC62 cells; format: functional; outline: as §3
[26] = system: MCF7; experiment: Cell cycle arrest in human MCF7 cells assessed as accumulation at G2/M phase at 10 uM after 24 hrs by FACS analysis; format: functional; outline: as §5
[27] = system: ACHN; experiment: Growth inhibition of human ACHN cells; format: functional; outline: as §1
[28] = system: SNB-75; experiment: Growth inhibition of human SNB75 cells; format: functional; outline: as §3
[29] = system: SNB-19; experiment: Growth inhibition of human SNB19 cells; format: functional; outline: as §3
[30] = system: SF-295; experiment: Growth inhibition of human SF295 cells; format: functional; outline: as §1
[31] = system: LOX IMVI; experiment: Growth inhibition of human LOXIMVI cells; format: functional; outline: as §1
[32] = system: PC-3; experiment: Growth inhibition of human PC3 cells; format: functional; outline: as §1
[33] = system: COLO 205; experiment: Growth inhibition of human COLO205 cells; format: functional; outline: as §1
[34] = system: HCC 2998; experiment: Growth inhibition of human HCC2998 cells; format: functional; outline: as §1
[35] = system: MDA-MB-435; experiment: Growth inhibition of human MDA-MB-435 cells; format: functional; outline: as §1
[36] = system: CAKI-1; experiment: Growth inhibition of human Caki1 cells; format: functional; outline: as §1
[37] = system: Malme-3M; experiment: Growth inhibition of human MALME-3M cells; format: functional; outline: as §1
[38] = system: HOP-62; experiment: Growth inhibition of human HOP62 cells; format: functional; outline: as §1
[39] = system: BT-549; experiment: Growth inhibition of human BT549 cells; format: functional; outline: as §1
[40] = Growth inhibition of human Hs 578T cells; format: functional; outline: as §1
[41] = system: MCF7; experiment: Cell cycle arrest in human MCF7 cells assessed as accumulation at S phase at 10 uM after 24 hrs by FACS analysis; format: functional; outline: as §5
[42] = system: A498; experiment: Growth inhibition of human A498 cells; format: functional; outline: as §1
[43] = system: T47D; experiment: Growth inhibition of human T47D cells; format: functional; outline: as §3
[44] = system: SK-OV-3; experiment: Growth inhibition of human SKOV3 cells; format: functional; outline: as §3
[45] = system: NCI-H322M; experiment: Growth inhibition of human NCI-H322M cells; format: functional; outline: as §1
[46] = system: MCF7; experiment: Induction of apoptosis in human MCF7 cells assessed as decrease in procaspase 7 level at 30 uM after 24 hrs by Western blot analysis; format: functional, cell-based; outline: as §4
[47] = system: HOP-92; experiment: Growth inhibition of human HOP92 cells; format: functional; outline: as §1
[48] = system: MDA-MB-231; experiment: Growth inhibition of human MDA-MB-231 cells; format: functional; outline: as §1
[49] = system: SK-MEL-5; experiment: Growth inhibition of human SK-MEL-5 cells; format: functional; outline: as §1
[50] = system: SW-620; experiment: Growth inhibition of human SW620 cells; format: functional; outline: as §3
[51] = system: SK-MEL-28; experiment: Growth inhibition of human SK-MEL-28 cells; format: functional; outline: as §1
[52] = system: NCI-H23; experiment: Growth inhibition of human NCI-H23 cells; format: functional; outline: as §1
[53] = system: MCF7; experiment: Cell cycle arrest in human MCF7 cells assessed as accumulation at G1 phase at 30 uM after 24 hrs by FACS analysis; format: functional; outline: as §2
[54] = system: UACC-257; experiment: Growth inhibition of human UACC257 cells; format: functional; outline: as §3
[55] = system: NCI/ADR-RES; experiment: Growth inhibition of human NCI/ADR-RES cells; format: functional; outline: as §1
[56] = system: KM12; experiment: Growth inhibition of human KM12 cells; format: functional; outline: as §1
[57] = system: U-251; experiment: Growth inhibition of human U251 cells; format: functional; outline: as §3
[58] = system: K562; experiment: Growth inhibition of human K562 cells; format: functional; outline: as §1
[59] = system: SN12C; experiment: Growth inhibition of human SN12C cells; format: functional; outline: as §3
[60] = system: OVCAR-4; experiment: Growth inhibition of human OVCAR4 cells; format: functional; outline: as §1
[61] = system: NCI-H460; experiment: Growth inhibition of human NCI-H460 cells; format: functional; outline: as §1
[62] = system: MCF7; experiment: Cell cycle arrest in human MCF7 cells assessed as accumulation at G1 phase at 10 uM after 24 hrs by FACS analysis; format: functional; outline: as §5
[63] = system: NCI-H522; experiment: Growth inhibition of human NCI-H522 cells; format: functional; outline: as §1

COc1cc(/C=C/C(=O)c2cccc(-n3cc(-c4ccccc4)[nH]c3=O)c2)ccc1O
GI50 [1]: 2040 nM
GI50 [2]: 1670 nM
Activity [3]: 7.63%
GI50 [4]: 2070 nM
GI50 [5]: 1400 nM
GI50 [6]: 3.9 µM
GI50 [7]: 5.29 µM
GI50 [8]: 4.11 µM
GI50 [9]: 2290 nM
GI50 [10]: 2270 nM
Activity [11]: 40.05%
GI50 [12]: 2610 nM
Activity [13]: Active
GI50 [14]: 2730 nM
GI50 [15]: 1910 nM
GI50 [16]: 3.65 µM
GI50 [17]: 1550 nM
Activity [18]: 11.17%
GI50 [19]: 2600 nM
GI50 [20]: 2180 nM
GI50 [21]: 3.77 µM
GI50 [22]: 3.85 µM
Activity [23]: 2.41%
GI50 [24]: 1350 nM
GI50 [25]: 2010 nM
Activity [26]: 48.85%
GI50 [27]: 2500 nM
GI50 [28]: 3.9 µM
GI50 [29]: 2960 nM
GI50 [30]: 3.04 µM
GI50 [31]: 1880 nM
GI50 [32]: 2520 nM
GI50 [33]: 2210 nM
GI50 [34]: 1510 nM
GI50 [35]: 2140 nM
GI50 [36]: 2190 nM
GI50 [37]: 2670 nM
GI50 [38]: 1480 nM
GI50 [39]: 2780 nM
GI50 [40]: 4.16 µM
Activity [41]: 14.13%
GI50 [42]: 1680 nM
GI50 [43]: 2700 nM
GI50 [44]: 3.76 µM
GI50 [45]: 3.39 µM
Activity [46]: Active
GI50 [47]: 2270 nM
GI50 [48]: 3.36 µM
GI50 [49]: 1590 nM
GI50 [50]: 2290 nM
GI50 [51]: 1850 nM
GI50 [52]: 2020 nM
Activity [53]: 49.91%
GI50 [54]: 6.81 µM
GI50 [55]: 2920 nM
GI50 [56]: 1610 nM
GI50 [57]: 2110 nM
GI50 [58]: 2040 nM
GI50 [59]: 3.31 µM
GI50 [60]: 5.19 µM
GI50 [61]: 1950 nM
Activity [62]: 25.85%
GI50 [63]: 2360 nM
